Measured values taken from ChEMBL document CHEMBL1144735, “Design, synthesis, and evaluation of trifluoromethyl ketones as inhibitors of SARS-CoV 3CL protease” (Bioorg Med Chem, 2008).
pIC50: −log10 of the molar value.

Biological target: Replicase polyprotein 1a (Severe acute respiratory syndrome-related coronavirus, UniProt P0C6U8)
Assay: Inhibition of SARS-CoV 3CL protease
In short: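 Purified SARS-CoV 3CL protease (50 nM) with 6 μM fluorogenic substrate peptide in 20 mM Bis–Tris pH 7.0 at 25 °C. Initial velocities were read across inhibitor concentrations and fitted for IC50.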

Going from `CCCCCCCCC(=O)N[C@@H](CC(C)C)C(=O)NC(Cc1ccccc1)C(=O)C(F)(F)F` (stereo partly drawn) to `CCCCCCCCCC(=O)N[C@@H](CC(C)C)C(=O)NC(Cc1ccccc1)C(=O)C(F)(F)F` (mixture of isomers), the pIC50 rises from less than 4.30 to 4.30. The second is the more potent here.

`C[C@H](NC(=O)[C@H](CCC(=O)OC(C)(C)C)NC(=O)OC(C)(C)C)C(=O)NCC(=O)C(F)(F)F` and `CC(C)C[C@H](NC(=O)OC(C)(C)C)C(=O)NC(C)C(=O)C(F)(F)F` (mixture of isomers) are the same in pIC50: 4.40 for the first, 4.40 for the second.

Compared with `C[C@H](NC(=O)[C@@H](N)CCC(=O)O)C(=O)NCC(=O)C(F)(F)F`, `CC(C)C[C@H](NC(=O)[C@@H](NC(=O)[C@H](C)NC(=O)OCc1ccccc1)C(C)C)C(=O)N[C@@H](Cc1ccccc1)C(=O)C(F)(F)F` (mixture of isomers) is 0.70 log units higher in pIC50: 4.30 for the first, 5.00 for the second. The second is the more potent here.

`CC(C)C[C@H](NC(=O)OCc1ccccc1)C(=O)NC(Cc1ccccc1)C(=O)C(F)(F)F` (mixture of isomers) and `O=C(N[C@@H](Cc1ccccc1)C(=O)NC(Cc1ccccc1)C(=O)C(F)(F)F)OCc1ccccc1` (mixture of isomers) are within 0.2 log units of each other in pIC50: 4.82 for the first, 4.70 for the second.
